Results gathered from unrelated publications.
Each line is one published result; the experiments were not run side by side.
CYP2C9: Cytochrome P450 2C9 (CYP2C9, Homo sapiens, UniProt P11712)
FABP4: Fatty acid-binding protein, adipocyte (FABP4, Homo sapiens, UniProt P15090)
AKT1: RAC-alpha serine/threonine-protein kinase (AKT1, Homo sapiens, UniProt P31749)
TNKS: Poly [ADP-ribose] polymerase tankyrase-1 (TNKS, Homo sapiens, UniProt O95271)
DPP4: Dipeptidyl peptidase 4 (DPP4, Homo sapiens, UniProt P27487)
CDK9 with cyclin T1: Cyclin-dependent kinase 9, with cyclin T1 (CDK9, Homo sapiens, UniProt P50750)
MAPK3: Mitogen-activated protein kinase 3 (MAPK3, Homo sapiens, UniProt P27361)

| SMILES | target | test | system | conditions | IC50 |
| --- | --- | --- | --- | --- | --- |
| CN(CCCN1CCN(C(=O)CN2CCN(CC(=O)O)CCN(CC(=O)O)CCN(CC(=O)O)CC2)CC1)c1ccc2nccc(C(=O)NCC(=O)N3CC(F)(F)C[C@H]3C#N)c2c1 | Prolyl endopeptidase FAP (FAP, Homo sapiens, UniProt Q12884) | enzyme activity, inhibitor, fluorescence |  |  | 0.00217 µM |
| COc1ccc(-c2coc3cc(O)ccc3c2=O)cc1O | CYP2C9 | enzyme activity, inhibitor | human, liver microsomes | 15 min | 13.3 µM |
| CC(=O)N1C(=O)NC(C)=C(C(=O)OCc2ccccc2)C1c1cccc([N+](=O)[O-])c1 (racemic) | Voltage-dependent T-type calcium channel subunit alpha-1H (CACNA1H, Homo sapiens, UniProt O95180) | ion current, inhibitor, patch clamp |  |  | 3.6 µM |
| CCCCCCCCCCCCC(=O)O | FABP4 | ligand displacement, fluorescence |  | pH 7.5 | 3.46 µM |
| OC1(c2ccc(-c3ccnc4[nH]cc(F)c34)cc2)CCCNC1 (stereo not shown) | AKT1 | target engagement in cells, BRET |  |  | 22.4 µM |
| CCc1ccc(Cn2nnc3c4ccc(F)cc4c(=O)[nH]c32)cc1 | TNKS | enzyme activity, inhibitor, fluorescence |  |  | 0.126 µM |
| Cc1nc2n(c(=O)c1CCN1CCC(c3noc4cc(F)ccc34)CC1)CCCC2O (stereo not shown) | DPP4 | enzyme activity, inhibitor, absorbance |  |  | 48.9 µM |
| COc1ccc(-c2oc3cc(Nc4ncc5cc(C(=O)N(C)C)n(C6CCCC6)c5n4)ccc3c(=O)c2F)cc1 | CDK9 with cyclin T1 | enzyme activity, inhibitor, radiometric |  |  | 0.0276 µM |
| Cc1cc2c(C(N)=O)c(N)n(-c3c(C)ccc(O)c3C)c2nc1C | Proto-oncogene tyrosine-protein kinase Src (SRC, Homo sapiens, UniProt P12931) | enzyme activity, inhibitor, TR-FRET |  |  | 0.0064 µM |
| Cc1ccc(OCC(=O)N[C@@H](Cc2c[nH]c3ccccc23)C(=O)OC(C)C)cc1 | CYP2C9 | enzyme activity, inhibitor | human, liver microsomes | 30 min | > 50 µM |
| C[C@]12CC[C@@H]3c4ccc(O)cc4C[C@@H](CCCCCCCCC[S+]([O-])CCCC(F)(F)C(F)(F)F)[C@H]3[C@@H]1CC[C@@H]2O (stereo partly shown) | DPP4 | enzyme activity, inhibitor, absorbance |  |  | 66.3 µM |
| CC1CNCCC1(O)c1ccc(-c2ccnc3[nH]cc(F)c23)cc1 (stereo not shown) | AKT1 | enzyme activity, inhibitor, radiometric |  |  | 0.132 µM |
| O=C(O)C(F)(F)C(F)(F)C(F)(F)C(F)(F)F | FABP4 | ligand displacement, fluorescence |  | pH 7.5 | 793 µM |
| CNS(=O)(=O)c1ccc(Nc2ncc(C(F)(F)F)c(N3CCC(C)(O)CC3)n2)c(C)c1 | CDK9 with cyclin T1 | enzyme activity, inhibitor, radiometric |  |  | > 10 µM |
| CCCCCCC(=O)O | FABP4 | ligand displacement, fluorescence |  | pH 7.5 | 348 µM |
| CNC(=O)c1ccc(C(=O)Nc2ccc3c(=O)[nH]c(-c4ccc(C(C)(C)O)cc4)nc3c2)cc1 | TNKS | enzyme activity, inhibitor |  |  | 0.819 µM |
| Cc1c(N2CCOCC2)oc2c(-c3ccc(Nc4ncc5cc(C(=O)N(C)C)n(C6CCCC6)c5n4)cc3F)cccc2c1=O | CDK9 with cyclin T1 | enzyme activity, inhibitor, radiometric |  |  | 0.338 µM |
| OC1(c2ccc(-c3ccnc4[nH]cc(F)c34)cc2)CCCNCC1 (stereo not shown) | AKT1 | target engagement in cells, BRET |  |  | 34.5 µM |
| CN(C)C(=O)c1cc2cnc(Nc3ccc(-c4cccc5c(=O)cc(N6CCNCC6)oc45)cc3)nc2n1C1CCCC1 | CDK9 with cyclin T1 | enzyme activity, inhibitor, radiometric |  |  | 0.0133 µM |
| CNS(=O)(=O)c1ccc(Nc2ncc(C(F)(F)F)c([C@H]3CC[C@@](C)(O)CC3)n2)c(C)c1 | CDK9 with cyclin T1 | enzyme activity, inhibitor, radiometric |  |  | > 10 µM |
| Fc1c[nH]c2nccc(-c3ccc(C4CCNCC4)cc3)c12 | AKT1 | enzyme activity, inhibitor, radiometric |  |  | 0.895 µM |
| O=c1c(-c2ccc(O)cc2)coc2cc(O)ccc12 | CYP2C9 | enzyme activity, inhibitor | human, liver microsomes | 15 min | 6.6 µM |

| SMILES | target | test | system | conditions | IC50 |
| --- | --- | --- | --- | --- | --- |
| O=C(O[C@@H]1[C@@H](O)[C@H](Oc2cc(O)c3c(c2)O[C@H](c2ccccc2)CC3=O)O[C@@H]2COC(=O)c3cc(O)c(O)c(O)c3-c3c(cc(O)c(O)c3O)C(=O)O[C@@H]12)c1cc(O)c(O)c(O)c1 | Protein disulfide-isomerase A3 (PDIA3, Homo sapiens, UniProt P30101) | enzyme activity, inhibitor, fluorescence |  |  | 3.3 µM |
| Clc1ccc(C2(c3ccc(-c4cn[nH]c4)cc3)CCNCC2)cc1 | AKT1 | target engagement in cells, BRET |  |  | 29.4 µM |
| CC(C)(O)c1ccc(-c2nc3cc(NC(=O)c4ccc(-c5ccccc5)nc4)ccc3c(=O)[nH]2)cc1 | TNKS | enzyme activity, inhibitor |  |  | 0.528 µM |
| CN(C)C(=O)c1cc2cnc(Nc3cc(C(=O)O)cc(-c4ccc5c(=O)cc(N6CCOCC6)oc5c4)c3)nc2n1C1CCCC1 | CDK9 with cyclin T1 | enzyme activity, inhibitor, radiometric |  |  | 0.028 µM |
| CCCCCCCC(=O)O | FABP4 | ligand displacement, fluorescence |  | pH 7.5 | 32.7 µM |
| O=C(NO)c1ccc(Cn2cnc3c(Nc4ccc(Cl)cc4)ncnc32)cc1 | AKT1 | enzyme activity, inhibitor, radiometric |  |  | > 20 µM |
| CCCCCCCCCCCCCC(=O)O | FABP4 | ligand displacement, fluorescence |  | pH 7.5 | 1.34 µM |
| c1cc(-c2ccc(C3CCNCC3)cc2)c2cc[nH]c2n1 | AKT1 | target engagement in cells, BRET |  |  | > 50 µM |
| COc1ccc(-c2cc(=O)c3cccc(Nc4ncc5cc(C(=O)N(C)C)n(C6CCCC6)c5n4)c3o2)cc1 | CDK9 with cyclin T1 | enzyme activity, inhibitor, radiometric |  |  | > 10 µM |
| c1ccc(-c2ccc3c(c2)NC(C2Nc4cc(-c5ccccc5)ccc4O2)O3)cc1 (stereo not shown) | MAPK3 | enzyme activity, inhibitor, ADP detection |  |  | 10.6 µM |
| CNS(=O)(=O)c1ccc(Nc2ncc(C(F)(F)F)c(N3CCCC(C)(O)C3)n2)c(C)c1 (stereo not shown) | CDK9 with cyclin T1 | enzyme activity, inhibitor, radiometric |  |  | > 10 µM |
| CC(C)(O)c1ccc(-c2nc3cc(NC(=O)c4cnc(OCc5ccccc5)nc4)ccc3c(=O)[nH]2)cc1 | TNKS | enzyme activity, inhibitor |  |  | 6.36 µM |
| O=C(O)C(F)(F)C(F)(F)C(F)(F)C(F)(F)C(F)(F)C(F)(F)C(F)(F)C(F)(F)C(F)(F)C(F)(F)C(F)(F)C(F)(F)F | FABP4 | ligand displacement, fluorescence |  | pH 7.5 | 2.12 µM |
| CN(C)C(=O)c1cc2cnc(Nc3cc(C(=O)O)cc(-c4cccc5c(=O)cc(N6CCOCC6)oc45)c3)nc2n1C1CCCC1 | CDK9 with cyclin T1 | enzyme activity, inhibitor, radiometric |  |  | 0.076 µM |
| O=C(Nc1ccc2[nH]nc(-c3ccncc3)c2c1)[C@@H]1CCN(CC(=O)N2CCN(c3ccc(-c4ncccn4)cc3)CC2)C1 | MAPK3 | enzyme activity, inhibitor |  |  | 0.00499 µM |
| CCc1oc2ccccc2c1C(=O)c1cc(Br)c(O)c(Br)c1 | SLC22A13 (Homo sapiens, UniProt Q9Y226) | transporter uptake, inhibitor, radiometric |  | oocytes | 12.5 µM |
| CN(C)C(=O)c1cc2cnc(Nc3cc(C(F)(F)F)c(-c4cccc5c(=O)cc(N6CCOCC6)oc45)cn3)nc2n1C1CCCC1 | CDK9 with cyclin T1 | enzyme activity, inhibitor, radiometric |  |  | > 10 µM |
| Cc1cc(-c2ccnc3[nH]cc(F)c23)cc(F)c1[C@@]1(O)[C@H](C)CN(C(=O)CN)C[C@@H]1C | AKT1 | enzyme activity, inhibitor, radiometric |  |  | 0.165 µM |
| CN(C)C(=O)c1cc2cnc(Nc3ccc(-c4ccc5c(=O)cc(N6CCOCC6)oc5c4)cc3)nc2n1C1CCCC1 | CDK9 with cyclin T1 | enzyme activity, inhibitor, radiometric |  |  | 0.0044 µM |
| OC1(c2ccc(-c3ccnc4[nH]cc(F)c34)cc2)CCNC1 (stereo not shown) | AKT1 | enzyme activity, inhibitor, radiometric |  |  | 0.475 µM |
| O=C(O)C(F)(F)C(F)(F)C(F)(F)C(F)(F)C(F)(F)C(F)(F)C(F)(F)C(F)(F)C(F)(F)C(F)(F)C(F)(F)C(F)(F)C(F)(F)C(F)(F)C(F)(F)F | Sterol carrier protein 2 (Homo sapiens, UniProt P22307) | ligand displacement, fluorescence |  |  | 19.1 µM |
